Experimental data from ChEMBL document CHEMBL1140638, “Kipukasins, nucleoside derivatives from Aspergillus versicolor” (2007).
Active and inactive are the calls of the source. The rule behind the calls is not given here.

Assays:
Staphylococcus aureus = assay: Antibacterial activity against Staphylococcus aureus ATCC 29213 at 100 ug/disk; assay type: functional
Outline: (§1)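 Disk diffusion assay with 100 μg of compound per disk. Strains used were Staphylococcus aureus ATCC 29213 and Bacillus subtilis ATCC 6051. The read-out was the diameter of the zone of inhibition in mm.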

Candida albicans = assay: Antifungal activity against Candida albicans ATCC 14053 at 200 ug/disk; assay type: functional, organism-based
Fusarium verticillioides = assay: Antifungal activity against Fusarium verticillioides NRRL 25457 at 200 ug/disk; assay type: functional, organism-based
Aspergillus flavus = assay: Antifungal activity against Aspergillus flavus NRRL 6541 at 200 ug/disk; assay type: functional, organism-based
Bacillus subtilis = assay: Antibacterial activity against Bacillus subtilis at 100 ug/disk; assay type: functional; outline: as §1

`COc1cc(O)cc(C)c1C(=O)O[C@H]1[C@@H](O)[C@H](n2ccc(=O)n(C)c2=O)O[C@@H]1CO` was tested, and the Activity (Staphylococcus aureus) was “inactive”, the Activity (Candida albicans) was “inactive” and the Activity (Fusarium verticillioides) was “inactive”. For the same compound, the Activity (Aspergillus flavus) was “inactive” and the Activity (Bacillus subtilis) was “inactive”.
`COc1cc(O)cc(C)c1C(=O)O[C@H]1[C@@H](OC(C)=O)[C@H](n2ccc(=O)n(C)c2=O)O[C@@H]1CO` was tested, and the Activity (Staphylococcus aureus) was “inactive”, the Activity (Candida albicans) was “inactive” and the Activity (Fusarium verticillioides) was “inactive”. For the same compound, the Activity (Aspergillus flavus) was “inactive” and the Activity (Bacillus subtilis) was “inactive”.
In the case of `COc1cc(C)c(C(=O)O[C@H]2[C@@H](O)[C@H](n3ccc(=O)[nH]c3=O)O[C@@H]2CO)c(OC)c1`, the Activity (Staphylococcus aureus) is reported as “inactive”, the Activity (Candida albicans) is reported as “inactive” and the Activity (Fusarium verticillioides) is reported as “inactive”. The Activity (Aspergillus flavus) was “inactive” and the Activity (Bacillus subtilis) was “inactive”.
In the case of `COc1cc(C)c(C(=O)O[C@@H]2[C@H](O)[C@@H](CO)O[C@H]2n2ccc(=O)[nH]c2=O)c(OC)c1`, the Activity (Staphylococcus aureus) is reported as “inactive”, the Activity (Candida albicans) is reported as “inactive” and the Activity (Fusarium verticillioides) is reported as “inactive”. For the same compound, the Activity (Aspergillus flavus) was “inactive” and the Activity (Bacillus subtilis) was “inactive”.
In the case of `COc1cc(C)c(C(=O)O[C@H]2[C@@H](OC(C)=O)[C@H](n3ccc(=O)[nH]c3=O)O[C@@H]2CO)c(O)c1`, the Activity (Staphylococcus aureus) is reported as “inactive”, the Activity (Candida albicans) is reported as “inactive” and the Activity (Fusarium verticillioides) is reported as “inactive”. The Activity (Aspergillus flavus) was “inactive” and the Activity (Bacillus subtilis) was “inactive”.
With `COc1cc(C)c(C(=O)O[C@H]2[C@@H](OC(C)=O)[C@H](n3ccc(=O)[nH]c3=O)O[C@@H]2CO)c(OC)c1` the zone of inhibition at 100 µg/disc (Staphylococcus aureus; read-out: IZ) was 18 mm, the Activity (Candida albicans) was “inactive” and the Activity (Fusarium verticillioides) was “inactive”. The Activity (Aspergillus flavus) was “inactive”.
In the case of `COc1cc(O)cc(C)c1C(=O)O[C@H]1[C@@H](OC(C)=O)[C@H](n2ccc(=O)[nH]c2=O)O[C@@H]1CO`, the Activity (Candida albicans) is reported as “inactive”, the Activity (Fusarium verticillioides) is reported as “inactive” and the Activity (Aspergillus flavus) is reported as “inactive”. It also gave a zone of inhibition at 100 µg/disc (Bacillus subtilis; read-out: IZ) of 12 mm.
